Source: PMC4363178 (Biochemical and biophysical research communications, 2015)
Peptide text beside a SMILES is read from it.

Key:
[1] = biological target: PDZ1 domain of mouse ZO2 (M-ZO2PDZ1) (mouse) (UniProt Q9Z0U1); test: NMR titration
[2] = biological target: T1, PDZ1 of mouse ZO2 (M-ZO2PDZ1) (Mus musculus, UniProt Q9Z0U1); test: NMR titration; format: binding; conditions: for Decrease of chemical shift change of R87 relative to wild-type Cln1-C: same concentration of wild-type Cln1-C, stated jointly for the two mutants
T1 sequence (Q9Z0U1 1-102): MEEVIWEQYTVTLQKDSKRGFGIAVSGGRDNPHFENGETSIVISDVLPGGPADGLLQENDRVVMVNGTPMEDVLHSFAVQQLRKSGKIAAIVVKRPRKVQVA
Method in brief: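 His-tag-cleaved mouse ZO2 PDZ1 from E. coli BL21(DE3), 15N-labelled in M9 medium, at 0.1 mM in pH 5.2 buffer (50mM phosphate, 50mM NaCl, 0.2mM EDTA). Unmodified peptides (>95% pure; 50 mM stock) were added stepwise up to 12:1 peptide:protein, with ≤10% total dilution. A 1H-15N HSQC was recorded at each point at 600 MHz and 298K. Composite shift = {[δHN]^2 + [0.17 δN]^2}^1/2.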

Sequence of PDZ1 domain of mouse ZO2 (M-ZO2PDZ1) (mouse) (Q9Z0U1 1-104): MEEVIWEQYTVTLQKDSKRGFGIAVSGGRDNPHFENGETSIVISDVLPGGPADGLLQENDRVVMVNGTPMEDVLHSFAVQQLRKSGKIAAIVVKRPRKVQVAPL

Kd [2] [µM]	Decrease of chemical shift change of R87 relative to wild-type Cln1-C [2] [fold]	Compound	further results
		mutant PMP22 C-terminal peptide PMP22-M1 (ILRKREYV)	Kd [1]: 150 µM
500 ± 250		C[C@H](NC(=O)[C@H](Cc1ccc(O)cc1)NC(=O)[C@H](CC(=O)O)NC(=O)[C@H](CCCCN)NC(=O)CNC(=O)[C@H](CO)NC(=O)[C@H](CO)NC(=O)[C@@H]1CCCN1)C(=O)O [Cln1-C-YA] (H-PSSGKDYA-OH)	
	22	PSSGKDAA [Cln1-C-AA]	
	22	PSSGKDVY [Cln1-C-VY]	
150 ± 50		CC[C@H](C)[C@H](N)C(=O)N[C@@H](CC(C)C)C(=O)N[C@@H](CCCNC(=N)N)C(=O)N[C@@H](CCCCN)C(=O)N[C@@H](CCCNC(=N)N)C(=O)N[C@@H](CCC(=O)O)C(=O)N[C@@H](Cc1ccc(O)cc1)C(=O)N[C@H](C(=O)O)C(C)C [PMP22-YV] (H-ILRKREYV-OH)	
